The source of these data is ChEMBL document CHEMBL4513216, “Probing the Open Global Health Chemical Diversity Library for Multistage-Active Starting Points for Next-Generation Antimalarials” (ACS Infect Dis, 2020).

Structures are written as SMILES.

The series can be described thus: Toxicity liver stage against HepG2, at 10uM. Type of series: cell-based. Details: test concentration 10 uM, cell line HepG2-A16-CD81EGFP. The conditions noted are these: human, HepG2-A16-CD81EGFP cells; read-out: INHIBITION
An outline of the steps: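 Uninfected HepG2-A16-CD81EGFP cells, 3 × 10^3 per well, 1536-well, plated on prespotted compound at 10 μM final, parasite-free screening media added to match infected plates; puromycin 10 μM positive, DMSO 0.5% negative; run in parallel with 48 h PbLuc assay at 37 °C, 5% CO2; viability by CellTiter-Glo luminescence, normalized to controls.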
In the case of `CC(C)N1C[C@@H](F)[C@@H](OCc2nc3ncccc3[nH]2)C1`, the cytotoxicity at 10 µM came to 5.47%.
Turning to `CN1C(=O)C2(CC(=O)Nc3[nH]ncc32)c2cc(F)ccc21` (stereo not drawn), the cytotoxicity at 10 µM was 0.488%.
In the case of `Nc1nc2c(c(NC(=O)Nc3ccccc3)n1)CCCC2` it was -9.74%.
Turning to `NC(=O)Cc1csc(NC(=O)C2CSCCC(=O)N2)n1` (stereo not drawn), the cytotoxicity at 10 µM turned out to be 0.722%.
In the case of `O=C(NC1CCC1)c1n[nH]c2c1CNCC2` it was 1.67%.
The value for `Cc1cnc(N2C[C@@H]3[C@@H](C2)OCC(=O)N3CC2CC2)nc1` was -0.357%; that for `O=C(c1ncccn1)N1C[C@@H]2CN(CC3CC3)CCO[C@@H]2C1` was 6.99%; that for `O=C(NCc1cccnc1)C1=NOC2(CCN(C3CCOCC3)C2)C1` (stereo not drawn) was -1.63%.
In the case of `O=C(c1ccccc1)N1CC[C@H]2C[C@H](c3nccs3)O[C@@H]2C1` it was 8.39%; in that of `CCOCc1ncn2c1CN(C(=O)Nc1cccc(C)c1)CC2`, -8.92%.
Consider `O=C(C1=CCCC1)N1C[C@H](Oc2cccnc2)[C@H]2OCCC[C@H]21`, for which the cytotoxicity at 10 µM was -8.42%.
Consider `CN(Cc1ccccn1)C1COC2(CCN(Cc3nccs3)CC2)C1` (stereo not drawn), for which the cytotoxicity at 10 µM was -16.2%.
In the case of `O=C(Nc1ccccc1)c1n[nH]c(-n2cnnc2)n1` it was 9.37%.
The value for `Cc1ccc(-c2noc(C3CCN3C(=O)c3c(C)noc3C)n2)s1` (stereo not drawn) was 6.09%.
The value for `C=Cn1cc(CN2CCC(c3ncc(Cl)cc3S(C)(=O)=O)CC2)c(C)n1` was 7.38%; that for `O=C(CCn1ccnc1)N1CC[C@H](Oc2ccc(F)cc2)[C@@H](O)CC1` was -3.06%.
As for `CCn1nccc1CN(C)C(=O)Cn1nc(C)cc1C`, the cytotoxicity at 10 µM came to 6.18%.
In the case of `Cc1nc(COC(=O)c2cccnc2C)no1`, the cytotoxicity at 10 µM is -0.2%.
Take `CCN(Cc1ccoc1)C(=O)Nc1ccccc1CN1CCOCC1`: the cytotoxicity at 10 µM was -14.8%.
In the case of `CC(NC(=O)c1ccc2c(c1)COC2)c1cccc(N2CCOC2=O)c1` (stereo not drawn) it was 14.9%; in that of `CNS(=O)(=O)CC(=O)N(C1CC1)C1Cc2ccccc2C1`, 3.45%.
As for `O=C(NCc1nnc2ccccn12)N1CCOC(c2ccsc2)C1` (stereo not drawn), the cytotoxicity at 10 µM came to 0.305%.
In the case of `CCn1cc(CNc2ccc(Br)c(OC)c2)cn1` it was 5.42%; in that of `Cc1ccc(C(=O)NCc2ccc(N(C)C)cc2)cn1`, -6.23%.
In the case of `CN(C)c1nccc(N(C)Cc2ncnn2C)n1` it was 6.09%.
In the case of `O=C(CN1CCSC(c2ccccc2)C1)NCc1ccccn1` (stereo not drawn) it was 14.5%; in that of `O=C1CCCN1c1cccc(CNCc2cc(F)ccc2F)c1`, 15.8%; in that of `Cc1cc(C)n(CC2CCCN2C(=O)Cc2cn3ccccc3n2)n1` (stereo not drawn), 2.47%.
As to `CC(Cn1cccn1)NC(=O)Nc1ccc(N(C)C)nc1` (stereo not drawn), the cytotoxicity at 10 µM is 14.4%.
In the case of `NC(=O)C1CCN(Cn2nc(-c3ccccc3)oc2=O)CC1` it was -16.8%; in that of `Cc1n[nH]cc1CNc1ccc2c(c1)N(C(=O)OC(C)(C)C)CCC2`, -1.97%; in that of `CC1CCN(CCNC(=O)c2cncnc2C(C)C)CC1`, -12%.
In the case of `CC(C)NC(=O)N1CC[C@@H]2CN(Cc3ccccc3)S(=O)(=O)[C@@H]2CC1` it was 9.62%.
Take `O=C(c1ccncc1)N1CCCn2c(CN3CCCCC3)nnc2C1`: the cytotoxicity at 10 µM is -5.77%.
Turning to `CN(C)C(=O)CCC1CCCN(Cc2cccc(-c3ccccn3)c2)C1` (stereo not drawn), the cytotoxicity at 10 µM was 3.45%.
Regarding `CN(CC1=CCCN(Cc2cccc(C#N)c2)C1)C(=O)c1ccco1`, the cytotoxicity at 10 µM is -5.15%.
Regarding `O=C(CSCC1CC1)N1CCCC2(CCC(=O)N(CC3CC3)C2)C1` (stereo not drawn), the cytotoxicity at 10 µM was 3.8%.
The value for `OCC1CCCN(c2ncnc3c2Cc2ccccc2OC3)C1` (stereo not drawn) was 1.44%; that for `COc1ccc(CCC(=O)N2CCNCC2C(=O)N2CCCC2)cc1` (stereo not drawn) was 1.18%.
In the case of `CCc1ccc(CN(C)C(=O)C2CC(=O)N(c3cccc(O)c3)C2)nc1` (stereo not drawn) it was -3.57%; in that of `CCn1cc(S(=O)(=O)NC2CCCN(CC3CCCCC3)C2)cn1` (stereo not drawn), -7.25%.
In the case of `COCCN1CCN(Cc2ccc(C(C)=O)cc2)[C@H]2CS(=O)(=O)C[C@H]21` it was -0.571%; in that of `CCc1cc(NCC(N)=O)nc(N2CCCCC2)n1`, 9.95%.
In the case of `O=C(NCCn1ccnc1-c1cc2n(n1)CCCNC2)c1ccncc1`, the cytotoxicity at 10 µM is -1.84%.
The value for `Cc1cc(Cl)ccc1C(=O)N1C[C@H](C2CC2)[C@@H](N)C1` was -46.6%.
Consider `COc1ccc(C)cc1-n1cnnc1C1CC(=O)N(C)C1` (stereo not drawn), for which the cytotoxicity at 10 µM is -9.25%.
In the case of `Cc1nc(CN(C)Cc2cnc(N3CCOCC3)s2)no1` it was 1.87%; in that of `C[C@@H]1CN(C(=O)C2(Cn3cccn3)CC2)CC[C@@]1(O)C1CCOCC1`, 3.48%; in that of `COCc1nc(Cn2c(C)cc(C(F)(F)F)cc2=O)no1`, -2.74%.
In the case of `COc1cc(C)ccc1C(=O)N1CCC2(CCC(=O)N(C(C)C)C2)CC1` it was 3.76%.
For `COc1ccc(C(=O)N2C[C@@H](CN3CCOCC3)[C@@H](CO)C2)c(C)c1`, the cytotoxicity at 10 µM was -13.8%.
In the case of `O=C(O)[C@@H]1CN(C(=O)c2ccc3[nH]nnc3c2)C[C@H]1c1cccc(F)c1` it was -8.66%; in that of `O=C(c1ccc(F)c(F)c1)N1CCCC(Nc2ccc(F)cc2)C1` (stereo not drawn), -12.1%; in that of `O=S(=O)(N1CCCC1)N1CCCCC1CCc1ccccc1` (stereo not drawn), -5.65%.
Turning to `COc1cccc(N2CCN(C(=O)[C@H](O)C3CCCCC3)CC2=O)c1`, the cytotoxicity at 10 µM was -14.1%.
In the case of `Cc1nccnc1N1CCC2(CCCN(C3CCOCC3)C2=O)C1` (stereo not drawn) it was -8.8%.
The value for `COCCc1ncc(CN2CCC(Oc3ccccc3C)CC2)cn1` was 4.67%; that for `O=C(Cc1ccc2c(c1)CCCC2)NCCNc1cnccn1` was -0.882%; that for `Cc1noc(NC(=O)c2ccc(Br)o2)n1` was -3.75%.
In the case of `COc1ccnc(N2CCN(C(=O)CN3CCOCC3)CC2)n1`, the cytotoxicity at 10 µM was -0.819%.
With `O=C(NCCOc1ccc2c(c1)OCO2)C1CC(=O)N(C2CC2)C1` (stereo not drawn), the cytotoxicity at 10 µM was -6.75%.
`COc1cc(CNC(=O)c2c(C)noc2C)ccn1`: the cytotoxicity at 10 µM is -8.83%.
The value for `CC(C)c1ccc(OCCC(=O)N2CCC(C(N)=O)CC2)cc1` was -11.5%.
The value for `Cc1cnn(C2CCCN(C(=O)Cc3ccc4c(c3)CCO4)C2)c1` (stereo not drawn) was -5.83%; that for `O=C(c1cnn(-c2ccccc2Cl)c1)N1CCN(CCO)CC1` was -4.26%.
Take `COc1c(C2CCCN2CC(=O)Nc2nc(C)cs2)c(C)nn1C` (stereo not drawn): the cytotoxicity at 10 µM was -6.76%.
In the case of `Cc1cccc(C(=O)N2CCCN(Cc3cnn(C)c3)CC2)n1` it was -10.5%; in that of `COc1cccc(-n2c(C)cc(C(=O)NS(C)(=O)=O)c2C)c1`, -6%.
For the compound `CCN1CCC(NC(=O)CN2CCCCC2Cn2cc(C)cn2)CC1` (stereo not drawn), the cytotoxicity at 10 µM is 0.144%.
The value for `Cc1cc(C)c(CNC(=O)N2CCCC2c2ccccc2)c(=O)[nH]1` (stereo not drawn) was -0.818%.
The value for `Cc1nc(CN(C)C2CCN(CCCOc3ccccc3)C2)no1` (stereo not drawn) was -9.26%; that for `Cc1cnn(CC2CN(Cc3nc(N)c4ccccc4n3)CCO2)c1` (stereo not drawn) was 5.9%.
For `Cc1cc(F)ccc1S(=O)(=O)NCc1cccc(C(=O)N2CCCC2)c1`, the cytotoxicity at 10 µM is -1.2%.
`CCCC(=O)N(CCCN1CCOCC1)c1nc2c(F)cccc2s1`: the cytotoxicity at 10 µM is -10.7%.
In the case of `Cc1cc(C(=O)N2CCO[C@H]3[C@H](Oc4ccccn4)CC[C@@H]32)c(C)[nH]1` it was -107%; in that of `COCC1CN(C(=O)c2cccn2C)Cc2c1cnn2CC1CC1` (stereo not drawn), 8.07%; in that of `COCC1c2c(cnn2C)CCN1Cc1ccc(C)cc1` (stereo not drawn), 45%.
With `CN(C)C(=O)c1nn(C)c2c1CN(Cc1ccc(F)cc1)C2`, the cytotoxicity at 10 µM is -9.88%.
In the case of `Cc1nnc([C@H]2C[C@@H]3CCN(Cc4ccc(C)o4)C[C@H]3O2)[nH]1`, the cytotoxicity at 10 µM was -2.1%.
For `Cc1ccc(N2C[C@H]3CCN(Cc4ccncc4)C[C@H]3C2)nn1`, the cytotoxicity at 10 µM is -111%.
The value for `CNC(=O)CN1C(=O)CCC12CCCN(Cc1cccc(F)c1)C2` (stereo not drawn) was -5.51%; that for `c1csc(CN2CCCC3(COCCN(Cc4c[nH]nn4)C3)C2)c1` (stereo not drawn) was 5.1%; that for `Cc1ncsc1CN1C[C@@H]2COC[C@]2(C(=O)NC2CC(F)(F)C2)C1` was -103%.
For the compound `CCOCC1CN(S(=O)(=O)CC)Cc2cnn(CC3CC3)c21` (stereo not drawn), the cytotoxicity at 10 µM came out at 9.55%.
The value for `O=C(C1CCC1)N1CC[C@H](O)[C@@H]1Cc1cccnc1` was -105%; that for `O=C(C1CCOCC1)N1C[C@@H]2C[C@@H](c3nc(C4CC4)cs3)O[C@@H]2C1` was -10.1%; that for `Cn1cccc1C(=O)N1CC2(CCN(C(=O)c3cccnc3)C2)C1` was -98.4%.
In the case of `CN(Cc1ccco1)[C@@H]1CN(Cc2ccc(F)cc2)C[C@@H]2CCCO[C@@H]21` it was 2.91%; in that of `CCOCCN1C[C@@H]2CCCO[C@@H]2[C@H](NC(=O)c2cnoc2C)C1`, -119%; in that of `Cn1nnc2c1C(COCc1ccccn1)CN(C(=O)c1cccs1)C2` (stereo not drawn), -11.2%.
In the case of `c1cc(CN2C[C@@H]3OCCN(CCN4CCCC4)[C@@H]3C2)ccn1` it was 3.39%; in that of `Cn1cc(CCC(=O)N2C[C@@H]3CC[C@H]2CN(Cc2ccccc2)C3)cn1`, -1.97%; in that of `COc1ccnc(N2C[C@H]3CC[C@@H](C2)N(CC2CCC2)C3=O)n1`, -0.054%.
